We go through 24 molecules from ChEMBL document CHEMBL5143753, “Pyrimido[5,4-d]pyrimidine-Based Compounds as a Novel Class of Antitrypanosomal and Antileishmanial Agents” (ACS Med Chem Lett, 2022).

Series [1] in a line: Selectivity index, ratio of CC50 for human THP1 cells to IC50 for antitrypanosomal activity against Trypanosoma brucei brucei Lister 427 bloodstream forms. The series is classed as toxicity. The settings on record: read-out: Ratio CC50/IC50. In a few lines:
(§1)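 Selectivity index was calculated as THP1 CC50 divided by parasite IC50.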

In series [2] the test system is Trypanosoma brucei brucei. Put plainly: Antitrypanosomal activity against Trypanosoma brucei brucei Lister 427 bloodstream forms incubated for 72 hrs by resazurin based assay. The class given is functional, organism-based. The settings on record: for IC50: Lister 427, 72 h; for IC90: Lister 427, time 72 hrs. In a few lines: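 T. brucei was screened first at 10 μM, with pentamidine as the reference and internal control. IC50 was determined when growth inhibition was above 50%, reported with a 95% confidence interval for the mean curve of the independent assays.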

Series [3] is described as follows: Cytotoxicity in human THP-1 cells assessed as reduction in cell viability incubated for 48 hrs hrs by MTT assay. The series is classed as toxicity, cell-based.
Series [4] relates to Leishmania infantum. Put plainly: Antileishmanial activity against luciferase-expressing Leishmania infantum (MHOM/MA/67/ITMAP-263) axenic amastigotes incubated for 72 hrs by resazurin based assay relative to control. The series is classed as functional, organism-based. The settings on record: MHOM/MA/67/ITMAP-263, 72 h, in the assay text read “promastigotes” for “axenic amastigotes”. On the technique in general: The colour change of resazurin is a common sign of viable cells or microbes.

A short description of series [5]: Selectivity index, ratio of CC50 for human THP1 cells to IC50 for Antileishmanial activity against luciferase-expressing Leishmania infantum (MHOM/MA/67/ITMAP-263) axenic amastigotes incubated for 72 hrs by resazurin based assay relative to control. The settings on record: in the assay text read “promastigotes” for “axenic amastigotes”, read-out: Ratio CC50/IC50. The series is classed as toxicity. In a few lines: as §1

In general, IC50 refers to the concentration that inhibits the measured activity by half. As a reminder, the IC90 is the concentration at which the effect reaches the 90% level. High values mean weaker potency, low ones greater potency. What is called CC50 is the concentration that lowers cell viability or growth by half. Consider `OCCCOc1cccc(Nc2ncnc3c(N/N=C/c4ccc(O)c(O)c4)ncnc23)c1`, for which the selectivity ratio in series [1] worked out at 4. For the same molecule, in series [2], the IC50 amounted to 2.29 µM and the 90% effect concentration (IC90) was determined as 5.67 µM. Further, in series [3], the half-maximal cytotoxic concentration (CC50) at 48 h turned out to be 25 µM.

`OCCCOc1cccc(Nc2ncnc3c(N/N=C/c4ccc(O)cc4)ncnc23)c1`: in series [1], the selectivity ratio was 8. In series [2], this molecule gave an IC50 of 6.18 µM and an IC90 of 21.2 µM. Also, the CC50 at 48 h in series [3] came to 50 µM.

For the molecule `NNc1ncnc2c(Nc3cccc(OCCCO)c3)ncnc12`, in series [1], the selectivity ratio is > 10. Further, in series [2], the IC50 worked out at 9.89 µM and it took 24.1 µM to reach the 90% level (IC90). For the same molecule, in series [3], the CC50 at 48 h was > 100 µM.

In the case of `Oc1cc(/C=N/Nc2ncnc3c(Nc4cccc(OCc5ccncc5)c4)ncnc23)cc(O)c1O`, the selectivity ratio in series [1] was > 26. In series [2], this molecule came in with an IC50 of 3.88 µM and an IC90 of 8.36 µM. Also, the CC50 at 48 h in series [3] was > 100 µM.

As for `COc1cc(/C=N/Nc2ncnc3c(Nc4cccc(OCCCO)c4)ncnc23)cc(OC)c1OC`, the selectivity ratio in series [1] is 8. In series [2], this molecule showed a 50% inhibitory concentration (IC50) of 6.12 µM and an IC90 of 17.6 µM. Besides, the CC50 at 48 h in series [3] is 50 µM.

`COc1cc(/C=N/Nc2ncnc3c(Nc4ccc(OCCCO)cc4)ncnc23)cc(OC)c1O`: in series [1], the selectivity ratio stood at 4. Further, in series [2], the IC50 was found to be 12.4 µM and it took 255 µM to reach the 90% level (IC90). Also, the 50% cytotoxic concentration (CC50) at 48 h in series [3] was 50 µM.

`COc1cc(/C=N/Nc2ncnc3c(Nc4ccc(OCCCO)cc4)ncnc23)ccc1O`: the selectivity ratio in series [1] was determined as 14. Moreover, in series [2], the midpoint of inhibition, the IC50, lay at 3.76 µM and the concentration for an effect of 90% (IC90) was 9.22 µM. Also, the half-maximal cytotoxic concentration (CC50) at 48 h in series [3] turned out to be 50 µM.

Turning to `Oc1ccc(/C=N/Nc2ncnc3c(Nc4cccc(OCc5ccncc5)c4)ncnc23)cc1O`, the selectivity ratio in series [1] is > 58. For the same molecule, in series [2], it took 1.73 µM to reach half-maximal inhibition (IC50) and the 90% effect level (IC90) was put at 1.75 µM. Also, the CC50 at 48 h in series [3] was > 100 µM.

As to `OCCCOc1ccc(Nc2ncnc3c(N/N=C/c4ccc(O)cc4)ncnc23)cc1`, the selectivity ratio in series [1] worked out at 3. Besides, in series [2], the half-maximal inhibitory concentration (IC50) is 12.9 µM and the 90% effect concentration (IC90) came to 88.3 µM. Besides, the half-maximal cytotoxic concentration (CC50) at 48 h in series [3] was 50 µM.

Turning to `COc1ccc(/C=N/Nc2ncnc3c(Nc4cccc(OCCCO)c4)ncnc23)cc1OC`, the selectivity ratio in series [1] is > 37. In series [2], this molecule came in with a half-maximal inhibitory concentration (IC50) of 2.72 µM and a 90% effect concentration (IC90) of 8.17 µM. Also, the CC50 at 48 h in series [3] is > 100 µM.

Regarding `OCCCOc1cccc(Nc2ncnc3c(N/N=C/c4cc(O)c(O)c(O)c4)ncnc23)c1`, the selectivity ratio in series [1] turned out to be 15. In series [2], this molecule had a 50% inhibitory concentration (IC50) of 3.26 µM and an IC90 of 14.5 µM. In addition, the CC50 at 48 h in series [3] turned out to be 50 µM.

With `COc1cc(/C=N/Nc2ncnc3c(Nc4cccc(OCc5ccncc5)c4)ncnc23)cc(OC)c1O`, the selectivity ratio in series [1] is > 29. In series [2], this molecule came in with a concentration for half-maximal inhibition (IC50) of 3.41 µM and an IC90 of 37.2 µM. For the same molecule, in series [3], the CC50 at 48 h was > 100 µM.

Consider `NNc1ncnc2c(Nc3cccc(OCc4ccncc4)c3)ncnc12`, for which, in series [4], the midpoint of inhibition, the IC50, lay at 3.13 µM. Also, in series [1], the selectivity ratio is > 107. In addition, the selectivity ratio at 72 h in series [5] is > 32. Moreover, in series [2], 0.94 µM corresponded to half-maximal inhibition (IC50) and the IC90 was 1.24 µM. Besides, the cytotoxic concentration (CC50) at 48 h in series [3] was > 100 µM.

For `OCCCOc1ccc(Nc2ncnc3c(N/N=C/c4cc(O)c(O)c(O)c4)ncnc23)cc1`, in series [1], the selectivity ratio was > 14. In series [2], this molecule yielded a 50% inhibitory concentration (IC50) of 6.95 µM and an IC90 of 20.5 µM. Further, the cytotoxic concentration (CC50) at 48 h in series [3] was > 100 µM.

On to `NNc1ncnc2c(Nc3ccc(OCCCO)cc3)ncnc12`, for which the selectivity ratio in series [1] is > 33. Besides, in series [2], inhibition was half-maximal at 3.03 µM (IC50) and the IC90 is 35.8 µM. Besides, the cytotoxic concentration (CC50) at 48 h in series [3] was > 100 µM.

As for `COc1ccc(/C=N/Nc2ncnc3c(Nc4ccc(OCCCO)cc4)ncnc23)cc1O`, the selectivity ratio in series [1] came to 19. In series [2], the 50% inhibitory concentration (IC50) turned out to be 2.6 µM and the IC90 stood at 8.73 µM. Moreover, the CC50 at 48 h in series [3] is 50 µM.

On to `COc1cc(/C=N/Nc2ncnc3c(Nc4ccc(OCCCO)cc4)ncnc23)cc(OC)c1OC`, for which the selectivity ratio in series [1] is > 30. Further, in series [2], half-maximal inhibition (IC50) required 3.32 µM and the concentration for an effect of 90% (IC90) was 37.7 µM. Moreover, the 50% cytotoxic concentration (CC50) at 48 h in series [3] is > 100 µM.

For `COc1ccc(/C=N/Nc2ncnc3c(Nc4ccc(OCCCO)cc4)ncnc23)cc1OC`, the selectivity ratio in series [1] turned out to be 6. In series [2], the IC50 amounted to 8.59 µM and it took 25.5 µM to reach the 90% level (IC90). Moreover, in series [3], the 50% cytotoxic concentration (CC50) at 48 h was 50 µM.

For `COc1ccc(/C=N/Nc2ncnc3c(Nc4cccc(OCCCO)c4)ncnc23)cc1O`, the selectivity ratio in series [1] is 8. In addition, in series [2], the midpoint of inhibition, the IC50, lay at 6.57 µM and the concentration for an effect of 90% (IC90) was found to be 18.7 µM. Besides, the CC50 at 48 h in series [3] stood at 50 µM.

With `OCCCOc1ccc(Nc2ncnc3c(N/N=C/c4ccc(O)c(O)c4)ncnc23)cc1`, in series [1], the selectivity ratio is 5. Besides, in series [2], the half-maximal inhibitory concentration (IC50) was 1.9 µM and the 90% effect concentration (IC90) was 2.07 µM. In series [3], the CC50 at 48 h was 25 µM.

Turning to `COc1cc(/C=N/Nc2ncnc3c(Nc4cccc(OCCCO)c4)ncnc23)ccc1O`, the selectivity ratio in series [1] is 1. In series [2], 13.4 µM corresponded to half-maximal inhibition (IC50) and the IC90 stood at 44.9 µM. Moreover, the CC50 at 48 h in series [3] amounted to 25 µM.

Take `COc1cc(/C=N/Nc2ncnc3c(Nc4cccc(OCCCO)c4)ncnc23)cc(OC)c1O`: the selectivity ratio in series [1] worked out at 4. In series [2], this molecule came in with an IC50 of 6.06 µM and an IC90 of 18.1 µM. In series [3], the CC50 at 48 h was found to be 50 µM.

On to `CCCCCCCCCCCCCCCCOP(=O)([O-])OCC[N+](C)(C)C` [MILTEFOSINE], for which the IC50 in series [4] was found to be 2.21 µM. The selectivity ratio at 72 h in series [5] came to 1.3. Moreover, the CC50 at 48 h in series [3] was 30.9 µM.

With `N=C(N)c1ccc(OCCCCCOc2ccc(C(=N)N)cc2)cc1` [PENTAMIDINE], in series [1], the selectivity ratio was 12800. This molecule also displayed an IC50 in series [2] of 0.00405 µM. Besides, the CC50 at 48 h in series [3] was found to be 51.8 µM.
